Here are results for 13 molecules from ChEMBL document CHEMBL4184142, “A Naturally Occurring Isoform-Specific Probe for Highly Selective and Sensitive Detection of Human Cytochrome P450 3A5” (J Med Chem, 2017).

Data set [1] has as its target T1, Cytochrome P450 3A5 (Homo sapiens, UniProt P20815). In words: Substrate activity at CYP3A5 (unknown origin) assessed as enzyme-mediated compound turnover assessed per pmol protein at 10 uM. The format is ADME.
The target in data set [2] is T2, Cytochrome P450 3A4 (Homo sapiens, UniProt P08684). In words: Substrate activity at CYP3A4 (unknown origin) assessed as enzyme-mediated compound turnover assessed per pmol protein at 10 uM. Type of data set: ADME.
The nature of data set [3]: Intrinsic clearance in human liver microsomes assessed per mg liver microsome. Type of data set: ADME. The conditions noted are these: read-out: […]. In short, it runs like this:
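HLM at 0.4 mg/mL, 20 min at 37 °C, in 100 mM potassium phosphate pH 7.4 with NADPH-generating system (1 mM NADP+, 10 mM glucose-6-phosphate, 1 unit/mL G6PDH, 4 mM MgCl2). Substrate at 2–200 μM, 1% methanol. Km and Vmax from nonlinear regression. CLint = Vmax/Km. Three experiments in duplicate, mean ± SD.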

Data set [4] deals with T1, Cytochrome P450 3A5. In words: Substrate activity at CYP3A5 in human HepG2 cell s9 fractions assessed as enzyme-mediated benzoic acid (6R,7S)-2,6,10-trihydroxy-1,3,11,12-tetramethoxy-6,7-dimethyl-5,6,7,8-tetrahydro-dibenzo[a,c]cycloocten-5-yl ester formation at 50 uM after 60 mins by LC-MS/MS analysis. The note with it: s9, 1 h. The format is ADME, S9 Fraction. In outline: (§1)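 HepG2 or Caco-2 cells grown to 90% confluence in 75 cm2 flasks, trypsinized, sonicated in ice-cold PBS. S9 taken as the 9000g 20-min supernatant, protein by BCA. Incubated with 50 μM substrate and NADPH-generating system, pH 7.4 phosphate, 37 °C for 60 min. Stopped with ice-cold methanol, then centrifuged.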

In data set [5] the target is Cytochrome P450 3A4 (Homo sapiens, UniProt P08684, L210F). In words: Substrate activity at full length CYP3A4 L210F mutant (unknown origin) expressed in […] assessed as enzyme-mediated benzoic acid (6R,7S)-2,6,10-trihydroxy-1,3,11,12-tetramethoxy-6,7-dimethyl-5,6,7,8-tetrahydro-dibenzo[a,c]cycloocten-5-yl ester formation after 60 mins in presence of NADPH by UFLC-DAD analysis wild type CYP3A4. Type of data set: cell-based. The note with it: 1 h. In outline: (§2)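 Full-length CYP3A4/CYP3A5 cDNA mutants transfected into COS-7 cells (4 μg plasmid per well). After 24 h, cells were sonicated and S9 fractions prepared (9000g supernatant). Incubation: 5 mg/mL S9 and 50 μM substrate in 100 mM potassium phosphate pH 7.4 with NADPH-generating system, 37 °C, 60 min. Stopped with methanol, metabolite quantified by UFLC-DAD.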

Data set [6] deals with T1, Cytochrome P450 3A5. As to the kind of experiment: Substrate activity at recombinant human CYP3A5 expressed in bactosomes assessed as intrinsic clearance by measuring ratio of Vmax/Km for 2-O-demethylation assessed per pmol protein. The format is ADME. The conditions noted are these: recombinant enzyme. In short, it runs like this: (§3)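 Bactosome rhCYP3A4 (40 nM, 20 min) or rhCYP3A5 (20 nM, 5 min) incubated at 37 °C with substrate at 2–200 μM in 100 mM potassium phosphate pH 7.4 with NADPH-generating system, 1% methanol. Stopped with ice-cold methanol, demethylated metabolite quantified by UFLC-DAD. Km and Vmax from nonlinear regression; CLint = Vmax/Km. Three experiments in duplicate.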

Data set [7] addresses T1, Cytochrome P450 3A5. In words: Substrate activity at CYP3A5 in human Caco2 cell s9 fractions assessed as enzyme-mediated benzoic acid (6R,7S)-2,6,10-trihydroxy-1,3,11,12-tetramethoxy-6,7-dimethyl-5,6,7,8-tetrahydro-dibenzo[a,c]cycloocten-5-yl ester formation at 50 uM after 60 mins by LC-MS/MS analysis. Type of data set: ADME, S9 Fraction. The note with it: s9, 1 h. In short, it runs like this:
as §1

Data set [8] in a line: Drug metabolism in s9 fractions (unknown origin) assessed as benzoic acid (6R,7S)-2,6,10-trihydroxy-1,3,11,12-tetramethoxy-6,7-dimethyl-5,6,7,8-tetrahydro-dibenzo[a,c]cycloocten-5-yl ester formation in presence of 3'-phosphoadenosine-5'-phosphosulfate by UFLC-DAD analysis. Type of data set: ADME, subcellular, S9 fraction.
A short description of data set [9]: Drug metabolism in s9 fractions (unknown origin) assessed as benzoic acid (6R,7S)-2,6,10-trihydroxy-1,3,11,12-tetramethoxy-6,7-dimethyl-5,6,7,8-tetrahydro-dibenzo[a,c]cycloocten-5-yl ester formation in presence of S-adenosyl-L-methionine by UFLC-DAD analysis. The format is ADME, subcellular, S9 fraction.
A short description of data set [10]: Drug metabolism in S9 fractions (unknown origin) assessed as benzoic acid (6R,7S)-2,6,10-trihydroxy-1,3,11,12-tetramethoxy-6,7-dimethyl-5,6,7,8-tetrahydro-dibenzo[a,c]cycloocten-5-yl ester formation in presence of UDP-glucuronic acid by UFLC-DAD analysis. Type of data set: ADME, subcellular, S9 fraction.
In data set [11] the target is Cytochrome P450 3A5 (Homo sapiens, UniProt P20815, F210L). As to the kind of experiment: Substrate activity at full length CYP3A5 F210L mutant (unknown origin) expressed in […] assessed as enzyme-mediated benzoic acid (6R,7S)-2,6,10-trihydroxy-1,3,11,12-tetramethoxy-6,7-dimethyl-5,6,7,8-tetrahydro-dibenzo[a,c]cycloocten-5-yl ester formation after 60 mins in presence of NADPH by UFLC-DAD analysis relative to wild type CYP3A5. The format is ADME, cell-based. The conditions noted are these: s9, 1 h. In short, it runs like this: as §2

A short description of data set [12]: Substrate activity at CYP450 in human liver microsomes with NADPH-generating system assessed as CYP-mediated benzoic acid (6R,7S)-2,6,10-trihydroxy-1,3,11,12-tetramethoxy-6,7-dimethyl-5,6,7,8-tetrahydro-dibenzo[a,c]cycloocten-5-yl ester formation at 5 uM after 25 mins in presence of CYP inhibitor ABT. The format is ADME. In outline: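 Substrate at 5 μM in pooled HLM (0.2 mg protein/mL) with NADPH-generating system in 100 mM phosphate pH 7.4, 37 °C, with or without inhibitor: ketoconazole 1 μM for CYP3A. CYP3cide 1 μM and ABT 500 μM were preincubated with NADPH-generating system at 37 °C for 25 min. Metabolite quantified by UFLC-DAD. Three experiments in duplicate.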
A general note: Liver microsomes are a subcellular fraction often used to study metabolism.

Data set [13] is described as follows: Drug metabolism in human liver microsomes assessed as Vmax for 2-O-demethylation. The format is ADME, microsome. In short, it runs like this: (§4)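 Pooled HLM at 0.4 mg/mL incubated 20 min at 37 °C with substrate at 2, 5, 10, 20, 50, 100, 200 μM. Buffer was 100 mM potassium phosphate pH 7.4 with an NADPH-generating system, methanol 1% (v/v) final, 3 min preincubation. Reaction stopped with ice-cold methanol; 2-O-demethylated metabolite read by UFLC-DAD. Apparent Km and Vmax from nonlinear regression; three experiments in duplicate.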

Data set [14] is described as follows: Drug metabolism in human liver microsomes assessed as Km for 2-O-demethylation. The format is ADME, microsome. In outline: as §4
Data set [15] addresses T2, Cytochrome P450 3A4. In words: Substrate activity at recombinant human CYP3A4 expressed in bactosomes assessed as intrinsic clearance by measuring ratio of Vmax/Km for 2-O-demethylation assessed per pmol protein. Type of data set: ADME. The note with it: recombinant enzyme. In outline:
as §3

The next data set concerns HepG2. As to the kind of experiment: Cytotoxicity against human HepG2 cells at 300 uM by CCK-8 assay. The format is cell-based. The note with it: hepg2, 300 µM. In short, it runs like this:
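HepG2 viability after exposure measured with CCK-8 kit. Cells grown in complete DMEM with 10% FCS.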
Background: Formazan colour is commonly taken as a measure of viable cells.

Data set [16] has as its target T1, Cytochrome P450 3A5. In words: Substrate activity at CYP3A5 in human liver microsomes assessed as enzyme-mediated benzoic acid (6R,7S)-2,6,10-trihydroxy-1,3,11,12-tetramethoxy-6,7-dimethyl-5,6,7,8-tetrahydro-dibenzo[a,c]cycloocten-5-yl ester formation at 5 uM by LC-MS/MS analysis. The format is ADME.
Substrate in data set [17]: COc1cc2c(c(OC)c1OC)-c1c(cc(O)c(OC)c1OC)C[C@H](C)[C@](C)(O)[C@H]2OC(=O)c1ccccc1
As to the kind of experiment: Substrate activity at recombinant human CYP3A5 expressed in bactosomes assessed as Km for 2-O-demethylation after 5 mins by Eadie-Hofstee plot method. The format is ADME. In outline:
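Bactosome rhCYP3A5 (20 nM, coexpressed with human NADPH-P450 reductase) incubated 5 min at 37 °C with substrate 2–200 μM in 100 mM potassium phosphate pH 7.4 with NADPH-generating system, final methanol 1%. Reaction stopped with ice-cold methanol. Metabolite measured by UFLC-DAD. Apparent Km from nonlinear regression, plotted as Eadie–Hofstee. Three independent experiments in duplicate, mean ± SD.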

T2 sequence (P08684 whole entry): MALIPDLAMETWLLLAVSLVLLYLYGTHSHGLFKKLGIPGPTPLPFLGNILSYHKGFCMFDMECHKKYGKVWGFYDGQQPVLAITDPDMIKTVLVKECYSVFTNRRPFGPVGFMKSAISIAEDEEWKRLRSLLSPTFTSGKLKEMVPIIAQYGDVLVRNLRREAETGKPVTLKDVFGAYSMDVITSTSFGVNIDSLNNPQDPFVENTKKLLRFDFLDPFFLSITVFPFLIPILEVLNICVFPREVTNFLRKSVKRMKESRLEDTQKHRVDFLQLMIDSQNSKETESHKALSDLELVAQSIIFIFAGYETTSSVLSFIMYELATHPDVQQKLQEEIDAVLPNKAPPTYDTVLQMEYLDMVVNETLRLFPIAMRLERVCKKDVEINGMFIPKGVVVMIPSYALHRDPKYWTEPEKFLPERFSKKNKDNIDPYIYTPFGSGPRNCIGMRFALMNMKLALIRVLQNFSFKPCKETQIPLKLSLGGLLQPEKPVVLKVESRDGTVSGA
Cytochrome P450 3A4 (Homo sapiens, UniProt P08684, L210F), sequence (P08684 2-503 L210F limits assumed): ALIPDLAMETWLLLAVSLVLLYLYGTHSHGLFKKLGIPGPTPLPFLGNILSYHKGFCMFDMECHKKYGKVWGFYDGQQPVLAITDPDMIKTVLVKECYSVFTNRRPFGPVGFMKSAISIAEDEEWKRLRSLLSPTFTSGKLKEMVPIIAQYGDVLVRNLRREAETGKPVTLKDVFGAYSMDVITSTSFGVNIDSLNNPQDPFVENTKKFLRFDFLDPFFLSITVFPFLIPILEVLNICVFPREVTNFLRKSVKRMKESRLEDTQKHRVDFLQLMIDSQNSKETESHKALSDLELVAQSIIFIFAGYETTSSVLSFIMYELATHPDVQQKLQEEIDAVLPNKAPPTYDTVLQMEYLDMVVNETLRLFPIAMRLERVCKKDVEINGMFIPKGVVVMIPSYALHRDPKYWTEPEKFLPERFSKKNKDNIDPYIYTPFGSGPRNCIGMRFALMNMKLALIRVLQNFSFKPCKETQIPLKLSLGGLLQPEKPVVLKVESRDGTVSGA
Cytochrome P450 3A5 (Homo sapiens, UniProt P20815, F210L), sequence (P20815 whole entry F210L): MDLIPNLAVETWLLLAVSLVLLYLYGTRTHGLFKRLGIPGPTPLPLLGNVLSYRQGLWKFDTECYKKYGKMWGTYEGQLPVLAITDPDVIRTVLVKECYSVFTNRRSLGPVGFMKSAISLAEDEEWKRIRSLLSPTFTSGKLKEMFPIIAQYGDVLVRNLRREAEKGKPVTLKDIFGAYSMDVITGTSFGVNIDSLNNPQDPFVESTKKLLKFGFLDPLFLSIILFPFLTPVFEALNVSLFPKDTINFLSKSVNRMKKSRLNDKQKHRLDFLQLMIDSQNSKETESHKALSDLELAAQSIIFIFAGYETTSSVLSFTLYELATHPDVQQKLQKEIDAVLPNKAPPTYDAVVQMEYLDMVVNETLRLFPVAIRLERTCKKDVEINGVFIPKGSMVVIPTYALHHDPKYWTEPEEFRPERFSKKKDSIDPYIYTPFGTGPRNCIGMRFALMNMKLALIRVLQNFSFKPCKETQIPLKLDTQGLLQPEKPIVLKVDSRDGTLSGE

As to `C/C=C(/C)C(=O)OC1c2cc(OC)c(OC)c(OC)c2-c2c(cc3c(c2OC)OCO3)C[C@H](C)[C@@]1(C)O` (stereo partly specified), the Drug metabolism entry on Cytochrome P450 3A5 [1] and at Cytochrome P450 3A4 [2] was “Metabolite_Notdetected” throughout.
As to `COc1cc2c(c(O)c1OC)-c1c(cc(OC)c(OC)c1OC)C[C@H](C)[C@H](C)C2`, the Drug metabolism on Cytochrome P450 3A5 [1] was in the range of 4 to 9 pmol/min; on Cytochrome P450 3A4 [2], 10 to 15 pmol/min.
Taken in the same sequence, the figures for `COc1cc2c(c(OC)c1OC)-c1c(cc(OC)c(OC)c1OC)C[C@H](C)[C@H](C)C2` [SCHISANDRIN A] were 10 to 15 pmol/min and 16 to 29 pmol/min.
On the same counts, the results for `COc1cc2c(c(OC)c1OC)-c1c(cc3c(c1OC)OCO3)C[C@H](C)[C@@](C)(O)C2O` (stereo partly specified) are 1 to 3 pmol/min and 4 to 9 pmol/min.
On the same counts, the results for `COc1c(O)cc2c(c1OC)-c1c(cc(O)c(OC)c1OC)C(O)[C@@H](C)[C@@H](C)C2` (stereo partly specified) are 1 to 3 pmol/min and 4 to 9 pmol/min.
`COc1c2c(cc3c1-c1c(cc4c(c1OC)OCO4)C[C@H](C)[C@H](C)C3)OCO2` [SCHISANDRIN C]: the Drug metabolism entry on Cytochrome P450 3A5 [1] and at Cytochrome P450 3A4 [2] was “Metabolite_Notdetected” each time.
Take `COc1cc2c(c(OC)c1OC)-c1c(cc3c(c1OC)OCO3)C[C@H](C)[C@@](C)(O)C2` [BESIGOMSIN]: the Drug metabolism on Cytochrome P450 3A5 [1] lay in the range of 1 to 3 pmol/min; on Cytochrome P450 3A4 [2] it was 10 to 15 pmol/min.
On the same counts, the results for `COc1cc2c(c(OC)c1OC)-c1c(cc3c(c1OC)OCO3)C(OC(=O)c1ccccc1)[C@](C)(O)[C@@H](C)C2` (stereo partly specified) are 1 to 3 pmol/min and 4 to 9 pmol/min.
Consider `COc1cc2c(c(OC)c1OC)-c1c(cc3c(c1OC)OCO3)C[C@H](C)[C@H](C)C2` [WUWEIZISU B], for which the Drug metabolism entry at Cytochrome P450 3A5 [1] and on Cytochrome P450 3A4 [2] was “Metabolite_Notdetected” throughout.
The term Vmax denotes the rate approached at saturating substrate. For orientation: Km means the concentration of substrate that gives half-maximal velocity. Take `COc1cc2c(c(OC)c1OC)-c1c(cc(O)c(OC)c1OC)C[C@H](C)[C@](C)(O)[C@H]2OC(=O)c1ccccc1`: in data set [3], the microsomal CLint was found to be 50.2 µL/min/mg. Also, the Drug metabolism entry on Cytochrome P450 3A5 [4] is “Metabolite_Detected”; at Cytochrome P450 3A5 [1] it was “>= 30 pmol/min”; at Cytochrome P450 3A5 [7], “Metabolite_Detected”; in data set [8], “Metabolite_Notdetected”; in data set [9] it was “Metabolite_Notdetected”; in [10] it was “Metabolite_Notdetected”. Further, the figures for the Drug metabolism entry (in data set [12]; on Cytochrome P450 3A4 [2]; on Cytochrome P450 3A5 [16]) were “Metabolite_Notdetected”, 1 to 3 pmol/min and 23.2 to 159 pmol/min/mg, respectively. Besides, the “fold change (FC)” value is listed as 2.6 on Cytochrome P450 3A4 [5] and 2.1 at Cytochrome P450 3A5 [11]. For the same molecule, the figures for the Ratio on Cytochrome P450 3A5 [6] and on Cytochrome P450 3A4 [15] were 10.7 µL/min/pmol and 0.46 µL/min/pmol, respectively. For the same molecule, the Vmax in [13] worked out at 248.5 pmol/min/mg. The Km in data set [14] is 4.95 µM. Further, the Activity entry in the data set with HepG2 is on record as “Non-Toxic”.
Turning to `COc1cc2c(c(OC)c1OC)-c1c(cc3c(c1OC)OCO3)C[C@H](C)[C@@](C)(O)C2OC(=O)c1ccccc1` (stereo partly specified), the Drug metabolism entry on Cytochrome P450 3A5 [1] and on Cytochrome P450 3A4 [2] was “Metabolite_Notdetected” each time.
Consider `COc1cc2c(c(OC)c1OC)-c1c(cc(OC)c(OC)c1OC)C[C@](C)(O)[C@@H](C)C2` [SCHIZANDRIN], for which the figures for the Drug metabolism at Cytochrome P450 3A5 [1] and on Cytochrome P450 3A4 [2] were 1 to 3 pmol/min and “>= 30 pmol/min”, respectively.

B1: Cytochrome P450 3A5 (Homo sapiens) (protein)
chain: MDLIPNLAVETWLLLAVSLVLLYLYGTRTHGLFKRLGIPGPTPLPLLGNVLSYRQGLWKFDTECYKKYGKMWGTYEGQLPVLAITDPDVIRTVLVKECYSVFTNRRSLGPVGFMKSAISLAEDEEWKRIRSLLSPTFTSGKLKEMFPIIAQYGDVLVRNLRREAEKGKPVTLKDIFGAYSMDVITGTSFGVNIDSLNNPQDPFVESTKKFLKFGFLDPLFLSIILFPFLTPVFEALNVSLFPKDTINFLSKSVNRMKKSRLNDKQKHRLDFLQLMIDSQNSKETESHKALSDLELAAQSIIFIFAGYETTSSVLSFTLYELATHPDVQQKLQKEIDAVLPNKAPPTYDAVVQMEYLDMVVNETLRLFPVAIRLERTCKKDVEINGVFIPKGSMVVIPTYALHHDPKYWTEPEEFRPERFSKKKDSIDPYIYTPFGTGPRNCIGMRFALMNMKLALIRVLQNFSFKPCKETQIPLKLDTQGLLQPEKPIVLKVDSRDGTLSGE
As to B1, in [17], the Km was found to be 5.9 µM and the Vmax came out at 6.34e-05 µmol/min.
